Experimental data as given in ChEMBL document CHEMBL1773041, “Lehualides E-K, cytotoxic metabolites from the Tongan marine sponge Plakortis sp” (J Nat Prod, 2011).
pIC50: −log10 of the molar value. The source made the active and inactive calls. The rule behind the calls is not given here.

Legend:
Saccharomyces cerevisiae [1] = test: Antimicrobial activity against Saccharomyces cerevisiae YCG198 harboring Saccharomyces cerevisiae Y8205 MATalpha PDR1delta::NAT PDR3 delta::URA3 assessed as growth inhibition at 100 uM after 18 hrs; format: functional; details: YCG198, 18 h, read-out: GI
Summary of the method: (§1)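 Stationary-phase yeast grown in synthetic complete medium, diluted to 5 × 10^5 cells/mL, then exposed 18 h at 30 °C to seven-point half-log dilutions from DMSO stocks (final 100 to 0.01 μM; one extended series topped at 300 μM). DMSO (1% or 3%) served as control. Growth was read as OD590, and residual growth = OD/OD_DMSO × 100. Mean ± standard error of two independent experiments in triplicate; IC50 from curve fit.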

Saccharomyces cerevisiae [2] = test: Antimicrobial activity against Saccharomyces cerevisiae YCG198 harboring Saccharomyces cerevisiae Y8205 MATalpha PDR1delta::NAT PDR3 delta::URA3 assessed as growth inhibition after 18 hrs; format: functional, organism-based; details: YCG198, 18 h; summary of the method: as §1
HL-60 = test: Cytotoxicity against human HL60 cells assessed as growth inhibition after 2 days by MTT assay; format: functional, cell-based; details: HL-60, 48 h
Saccharomyces cerevisiae [3] = test: Antimicrobial activity against wild type Saccharomyces cerevisiae YCG117 harboring Saccharomyces cerevisiae Y8205 MATalpha ura3delta0::NAT assessed as growth inhibition at 0.01 to 100 uM after 18 hrs; format: functional, organism-based; summary of the method: as §1
Saccharomyces cerevisiae [4] = test: Antimicrobial activity against Saccharomyces cerevisiae YCG198 harboring Saccharomyces cerevisiae Y8205 MATalpha PDR1delta::NAT PDR3 delta::URA3 assessed as growth inhibition at 0.01 to 100 uM after 18 hrs; format: functional, organism-based; summary of the method: as §1

Row | SMILES | inhibition of growth at 100 µM (Saccharomyces cerevisiae [1]) | pIC50 (Saccharomyces cerevisiae [2]) | pIC50 (HL-60) | growth inhibition (GI) (Saccharomyces cerevisiae [3]) | growth inhibition (GI) (Saccharomyces cerevisiae [4])
1 | COc1c(O)c(C)c(C/C=C(\C)CCCCCCc2ccccc2)oc1=O [LEHUALIDE F] | 60% | 4.36 | 5.21 |  | 
2 | COc1c(O)c(C)c(C/C=C(\C)CCCCCCCCc2ccccc2)oc1=O [LEHUALIDE G] | 68% |  | 5.27 | inactive | 
3 | COc1c(C)c(CCCCCCCCCCSC(C)=O)oc(=O)c1OC [LEHUALIDE H] |  |  | 4.84 | inactive | inactive
4 | COc1c(C)c(CCCCCCCCCCSC)oc(=O)c1OC [LEHUALIDE I] | 67% |  | 4.97 | inactive | 
